Measured values published in ChEMBL document CHEMBL1139384, “First Cdc7 kinase inhibitors: pyrrolopyridinones as potent and orally active antitumor agents. 2. Lead discovery” (J Med Chem, 2009).
Calls of active or inactive are those of the source. No cut-off for these calls is given here.

Key:
[1] = Clearance in nu/nu mouse at 10 mg/kg, iv administered as single dose; type: ADME, organism-based; set-up: dose 10 mg/kg, route intravenous; conditions: in vivo
Summary of the method: (§1)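 Single iv or oral dose in 5% dextrose to overnight-fasted animals. Nu/Nu mice: males, 3 per route, saphenous bleeds to 24 h. Han-Wistar rats: males, 3 per route, jugular bleeds to 24 h. Beagle dogs: 2 per sex, iv and po crossover 2 weeks apart, jugular bleeds to 48 h. Plasma by LC/MS/MS; noncompartmental parameters, AUC by linear trapezoid with extrapolation.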

[2] = Cmax in Wistar rat at 20 mg/kg, po administered as single dose; conditions: in vivo
HeLa [3] = assay: Cell cycle arrest in human HeLa cells assessed as accumulation at G1/S phase at 3 uM by fluorescence activated cell sorting; type: functional, cell-based
Summary of the method: (§2)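 Logarithmically growing HeLa cells exposed to 3 µM for set times, labelled with 50 µM BrdU, fixed in 70% ethanol. DNA content by propidium iodide with RNase A, 30 min at 37 °C; BrdU by FITC anti-BrdU after 2N HCl denaturation; percent positive cells by FACS.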

[4] = Half life in Beagle dog at 10 mg/kg, po administered as single dose; type: ADME, organism-based, Canis lupus familiaris; set-up: dose 10 mg/kg, route oral; conditions: in vivo; summary of the method: as §1
[5] = target: Proto-oncogene tyrosine-protein kinase receptor Ret (Homo sapiens, UniProt P07949); assay: Inhibition of RET
[6] = Inhibition of CK2
[7] = target: Serine/threonine-protein kinase PAK 4 (Homo sapiens, UniProt O96013); assay: Inhibition of PAK4
[8] = target: RAC-alpha serine/threonine-protein kinase (Homo sapiens, UniProt P31749); assay: Inhibition of AKT1
[9] = target: Mitogen-activated protein kinase 11 (Homo sapiens, UniProt Q15759); assay: Inhibition of P38beta
[10] = Clearance in Wistar rat at 10 mg/kg, iv administered as single dose; type: ADME, organism-based; set-up: dose 10 mg/kg, route intravenous; conditions: in vivo; summary of the method: as §1
[11] = target: Serine/threonine-protein kinase NIM1 (Homo sapiens, UniProt Q8IY84); assay: Inhibition of NIM1
L-363 = assay: Antiproliferative activity against human L363 cells after 72 hrs by luciferase based assay; type: functional, cell-based; conditions: L-363, 72 h
Summary of the method: (§3)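 Cells seeded at 2500–5000/well in complete medium (RPMI1640, McCoy's or DMEM with 10% FCS, by line); compound added after 24 h, 72 h at 37 °C, 5% CO2.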

[12] = Renal clearance in Wistar rat at 10 mg/kg, iv administered as single dose; type: ADME, organism-based, Kidney; set-up: dose 10 mg/kg, route intravenous; conditions: in vivo, read-out: CL_renal (converted)
Summary of the method: (§4)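 Overnight-fasted male Han-Wistar rats got a single 10 mg/kg iv dose in 5% dextrose, three per leg. Jugular blood was drawn from 0.083 to 24 h. Urine was collected over 0–6 and 6–24 h. Plasma and urine were assayed by LC/MS/MS and analysed noncompartmentally. Vss = CL·MRT.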

[13] = target: T1, Cell division cycle 7-related protein kinase (Homo sapiens, UniProt O00311); assay: Inhibition of human Cdc7 in human A2780 cells assessed as inhibition of Ser40 phosphorylation of Mcm2 protein after 4 hrs; type: cell-based
Summary of the method: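 A2780 cells exposed for 4 h to a range of concentrations, then lysed in 50 mmol/L Tris-HCl pH 6.8, 1% SDS, 1 mmol/L DTT and sonicated 10 s. 15 µg protein per lane ([…]) was taken for Western blot with phospho-specific antibodies to MCM2 Ser40 and Ser53.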

HeLa [14] = assay: Inhibition of DNA synthesis in human HeLa cells at 3 uM assessed as bromodeoxyuridine incorporation; type: functional; set-up: scale not given: the % may be the effect or the level left; summary of the method: as §2
SW48 = assay: Antiproliferative activity against human SW48 cells after 72 hrs by luciferase based assay; type: functional, cell-based; conditions: SW48, 72 h; summary of the method: as §3
[15] = Clearance in Beagle dog at 5 mg/kg, iv administered as single dose; type: ADME, organism-based, Canis lupus familiaris; set-up: dose 5 mg/kg, route intravenous; conditions: in vivo; summary of the method: as §1
Rattus norvegicus = assay: AUC (0 to infinity) in Wistar rat at 20 mg/kg, po administered as single dose; conditions: in vivo
[16] = Antiproliferative activity against mouse NIH/3T3 cells after 72 hrs by luciferase based assay; type: cell-based; conditions: NIH3T3, 72 h; summary of the method: as §3
Cytochrome P450 2C9 = Cytochrome P450 2C9 (Homo sapiens, UniProt P11712); assay: Inhibition of human CYP2C9; type: ADME
[17] = target: T1, Cell division cycle 7-related protein kinase; assay: Inhibition of human Cdc7 assessed as inhibition of rate of phosphorylation of Mcm2 protein
[18] = target: Inhibitor of nuclear factor kappa-B kinase subunit epsilon (Homo sapiens, UniProt Q14164); assay: Inhibition of IKKi
HeLa [19] = assay: Inhibition of DNA synthesis in human HeLa cells at 3 uM assessed as bromodeoxyuridine incorporation after 6 hrs; type: functional; set-up: scale not given: the % may be the effect or the level left; summary of the method: as §2
[20] = Tmax in nu/nu mouse at 10 mg/kg, po administered as single dose; type: ADME, organism-based; set-up: dose 10 mg/kg, route oral; conditions: in vivo
Summary of the method: (§5)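 Overnight-fasted male Nu/Nu mice got a single 10 mg/kg dose in 5% dextrose, iv or po, three mice per route. Saphenous blood was drawn at 0.083 (iv) or 0.25 (po), 0.5, 1, 6 and 24 h. Plasma was assayed by LC/MS/MS and analysed noncompartmentally. Tmax is the observed peak time, Vss = CL·MRT, and F is the ratio of dose-normalized AUC∞ po/iv.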

[21] = target: Serine/threonine-protein kinase Nek6 (Homo sapiens, UniProt Q9HC98); assay: Inhibition of NEK6
[22] = AUC (0 to infinity) in nu/nu mouse at 10 mg/kg, po administered as single dose; type: ADME, organism-based; set-up: time infinity, dose 10 mg/kg, route oral; conditions: plasma; summary of the method: as §1
[23] = Oral bioavailability in nu/nu mouse at 10 mg/kg administered as single dose; type: ADME, organism-based; conditions: in vivo; summary of the method: as §5
[24] = Half life in Wistar rat at 20 mg/kg, po administered as single dose; conditions: in vivo
[25] = target: cAMP-dependent protein kinase catalytic subunit alpha (Homo sapiens, UniProt P17612); assay: Inhibition of PKAalpha
[26] = target: Serine/threonine-protein kinase Chk1 (Homo sapiens, UniProt O14757); assay: Inhibition of CHK1
[27] = target: STE20-like serine/threonine-protein kinase (Homo sapiens, UniProt Q9H2G2); assay: Inhibition of STLK2
HeLa [28] = assay: Cell cycle arrest in human HeLa cells assessed as accumulation at S phase at 3 uM by fluorescence activated cell sorting; type: functional, cell-based; summary of the method: as §2
[29] = target: Tyrosine-protein kinase ABL1 (Homo sapiens, UniProt P00519); assay: Inhibition of ABL
[30] = target: Vascular endothelial growth factor receptor 3 (Homo sapiens, UniProt P35916); assay: Inhibition of VEGFR3
[31] = Volume of distribution at steady state in Wistar rat at 10 mg/kg, iv administered as single dose; type: ADME, organism-based; set-up: dose 10 mg/kg, route intravenous; conditions: in vivo, read-out: Vdss; summary of the method: as §4
[32] = Antiproliferative activity against human SW403 cells after 72 hrs by luciferase based assay; type: functional, cell-based; conditions: SW-403, 72 h; summary of the method: as §3
[33] = Inhibition of Cdk2E
[34] = Half life in Wistar rat at 10 mg/kg, iv administered as single dose; type: ADME, organism-based; set-up: dose 10 mg/kg, route intravenous; conditions: in vivo; summary of the method: as §1

Sequence of Vascular endothelial growth factor receptor 3 (P35916 whole entry): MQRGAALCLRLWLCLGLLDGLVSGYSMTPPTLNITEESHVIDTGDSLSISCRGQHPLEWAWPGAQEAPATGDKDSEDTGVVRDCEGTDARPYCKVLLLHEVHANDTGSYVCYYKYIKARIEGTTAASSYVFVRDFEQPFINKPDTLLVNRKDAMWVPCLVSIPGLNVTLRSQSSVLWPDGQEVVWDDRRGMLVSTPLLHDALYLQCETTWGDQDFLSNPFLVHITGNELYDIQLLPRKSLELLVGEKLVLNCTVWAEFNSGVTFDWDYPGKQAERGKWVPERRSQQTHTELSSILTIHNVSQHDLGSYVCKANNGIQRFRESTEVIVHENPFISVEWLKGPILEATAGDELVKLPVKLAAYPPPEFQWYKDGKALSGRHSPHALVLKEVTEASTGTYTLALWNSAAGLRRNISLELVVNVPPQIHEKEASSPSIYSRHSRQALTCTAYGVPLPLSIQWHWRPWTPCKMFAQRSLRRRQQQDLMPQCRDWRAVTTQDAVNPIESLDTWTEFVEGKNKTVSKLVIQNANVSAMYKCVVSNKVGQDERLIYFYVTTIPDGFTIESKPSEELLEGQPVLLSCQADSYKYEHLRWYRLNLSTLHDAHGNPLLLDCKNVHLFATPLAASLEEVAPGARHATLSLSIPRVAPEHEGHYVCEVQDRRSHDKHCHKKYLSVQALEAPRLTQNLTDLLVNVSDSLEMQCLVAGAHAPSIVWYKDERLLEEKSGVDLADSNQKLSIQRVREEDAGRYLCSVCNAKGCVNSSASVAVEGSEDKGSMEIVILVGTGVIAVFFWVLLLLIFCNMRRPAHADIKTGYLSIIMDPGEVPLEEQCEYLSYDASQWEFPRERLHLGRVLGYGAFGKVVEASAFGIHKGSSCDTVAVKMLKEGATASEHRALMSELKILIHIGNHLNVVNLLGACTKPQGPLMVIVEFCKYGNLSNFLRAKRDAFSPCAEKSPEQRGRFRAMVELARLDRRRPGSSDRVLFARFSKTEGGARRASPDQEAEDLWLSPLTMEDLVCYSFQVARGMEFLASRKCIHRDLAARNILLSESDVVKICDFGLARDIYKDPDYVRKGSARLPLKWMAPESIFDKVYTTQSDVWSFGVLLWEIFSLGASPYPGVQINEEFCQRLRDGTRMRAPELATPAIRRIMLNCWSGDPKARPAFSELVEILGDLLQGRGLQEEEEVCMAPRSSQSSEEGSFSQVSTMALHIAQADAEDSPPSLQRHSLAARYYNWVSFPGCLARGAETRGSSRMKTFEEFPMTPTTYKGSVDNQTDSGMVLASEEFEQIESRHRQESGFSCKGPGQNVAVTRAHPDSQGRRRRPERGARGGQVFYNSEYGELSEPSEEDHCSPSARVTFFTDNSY
Sequence of RAC-alpha serine/threonine-protein kinase (P31749 whole entry): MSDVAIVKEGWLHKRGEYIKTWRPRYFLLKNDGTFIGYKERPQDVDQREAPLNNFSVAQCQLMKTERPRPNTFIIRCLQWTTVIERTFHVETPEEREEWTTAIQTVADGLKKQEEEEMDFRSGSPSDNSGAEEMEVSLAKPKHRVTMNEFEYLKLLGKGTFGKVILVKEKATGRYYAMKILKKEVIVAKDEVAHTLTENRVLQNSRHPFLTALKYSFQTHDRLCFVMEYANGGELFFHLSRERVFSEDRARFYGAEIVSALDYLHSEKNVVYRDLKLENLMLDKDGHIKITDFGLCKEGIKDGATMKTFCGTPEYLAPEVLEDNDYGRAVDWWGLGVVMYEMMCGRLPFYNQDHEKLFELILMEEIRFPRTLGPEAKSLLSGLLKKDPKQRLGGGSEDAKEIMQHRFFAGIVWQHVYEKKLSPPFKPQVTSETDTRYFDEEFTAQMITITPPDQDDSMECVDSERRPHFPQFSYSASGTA
Sequence of Serine/threonine-protein kinase PAK 4 (O96013 whole entry): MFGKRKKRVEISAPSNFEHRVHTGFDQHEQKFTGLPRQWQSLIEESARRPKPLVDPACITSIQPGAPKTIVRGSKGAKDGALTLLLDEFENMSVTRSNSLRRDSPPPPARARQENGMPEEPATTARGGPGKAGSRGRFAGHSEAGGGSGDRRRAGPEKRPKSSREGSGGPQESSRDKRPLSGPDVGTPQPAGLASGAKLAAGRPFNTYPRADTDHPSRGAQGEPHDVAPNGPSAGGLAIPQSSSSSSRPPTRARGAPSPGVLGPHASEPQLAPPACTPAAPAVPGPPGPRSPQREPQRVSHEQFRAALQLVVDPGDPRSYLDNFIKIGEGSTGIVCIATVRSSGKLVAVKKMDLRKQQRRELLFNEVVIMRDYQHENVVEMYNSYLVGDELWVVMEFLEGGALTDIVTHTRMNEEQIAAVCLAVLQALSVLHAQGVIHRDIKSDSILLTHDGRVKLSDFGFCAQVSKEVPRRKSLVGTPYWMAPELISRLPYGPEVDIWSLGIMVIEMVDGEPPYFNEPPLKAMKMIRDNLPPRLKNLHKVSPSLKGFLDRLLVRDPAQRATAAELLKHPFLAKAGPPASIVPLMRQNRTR
Sequence of STE20-like serine/threonine-protein kinase (Q9H2G2 whole entry): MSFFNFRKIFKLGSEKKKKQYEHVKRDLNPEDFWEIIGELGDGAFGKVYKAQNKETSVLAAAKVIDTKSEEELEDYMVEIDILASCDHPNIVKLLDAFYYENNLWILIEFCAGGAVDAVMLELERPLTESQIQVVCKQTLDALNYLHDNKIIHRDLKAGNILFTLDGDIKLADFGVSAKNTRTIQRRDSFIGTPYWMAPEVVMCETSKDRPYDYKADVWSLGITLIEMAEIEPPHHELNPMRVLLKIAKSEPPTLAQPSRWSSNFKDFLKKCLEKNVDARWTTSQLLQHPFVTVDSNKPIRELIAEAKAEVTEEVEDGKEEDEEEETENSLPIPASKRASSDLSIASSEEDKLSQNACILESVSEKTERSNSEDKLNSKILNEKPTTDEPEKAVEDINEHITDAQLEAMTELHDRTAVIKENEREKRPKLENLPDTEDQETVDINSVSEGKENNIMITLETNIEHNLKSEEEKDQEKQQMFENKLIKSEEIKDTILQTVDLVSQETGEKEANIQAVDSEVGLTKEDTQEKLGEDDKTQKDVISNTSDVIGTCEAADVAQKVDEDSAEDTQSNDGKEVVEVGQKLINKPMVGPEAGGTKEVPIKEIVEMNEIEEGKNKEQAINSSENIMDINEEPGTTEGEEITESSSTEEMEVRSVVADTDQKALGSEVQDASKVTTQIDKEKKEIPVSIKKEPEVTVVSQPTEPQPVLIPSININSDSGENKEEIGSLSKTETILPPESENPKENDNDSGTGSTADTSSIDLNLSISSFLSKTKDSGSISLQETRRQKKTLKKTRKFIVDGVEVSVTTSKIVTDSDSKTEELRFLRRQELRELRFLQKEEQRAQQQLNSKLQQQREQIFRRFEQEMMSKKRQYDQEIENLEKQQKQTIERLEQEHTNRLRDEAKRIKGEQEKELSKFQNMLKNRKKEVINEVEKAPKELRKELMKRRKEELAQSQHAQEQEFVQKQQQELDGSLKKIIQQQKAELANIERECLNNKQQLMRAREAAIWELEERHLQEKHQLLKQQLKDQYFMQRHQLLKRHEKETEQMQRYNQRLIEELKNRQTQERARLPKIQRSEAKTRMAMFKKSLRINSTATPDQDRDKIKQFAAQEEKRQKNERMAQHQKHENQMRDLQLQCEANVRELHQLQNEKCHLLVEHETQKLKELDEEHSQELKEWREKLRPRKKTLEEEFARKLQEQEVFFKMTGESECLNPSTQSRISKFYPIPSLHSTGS
Sequence of Mitogen-activated protein kinase 11 (Q15759 whole entry): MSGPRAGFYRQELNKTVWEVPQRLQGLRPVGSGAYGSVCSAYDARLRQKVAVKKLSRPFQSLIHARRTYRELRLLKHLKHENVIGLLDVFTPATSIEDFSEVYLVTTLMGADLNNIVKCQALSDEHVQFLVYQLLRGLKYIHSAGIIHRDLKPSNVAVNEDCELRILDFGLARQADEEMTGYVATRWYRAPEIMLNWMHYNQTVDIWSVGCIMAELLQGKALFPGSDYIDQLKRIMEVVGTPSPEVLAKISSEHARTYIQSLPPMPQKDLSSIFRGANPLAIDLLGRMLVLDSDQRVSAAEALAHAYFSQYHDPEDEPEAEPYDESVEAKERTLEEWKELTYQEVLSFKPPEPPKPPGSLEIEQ
Sequence of Serine/threonine-protein kinase Chk1 (O14757 whole entry): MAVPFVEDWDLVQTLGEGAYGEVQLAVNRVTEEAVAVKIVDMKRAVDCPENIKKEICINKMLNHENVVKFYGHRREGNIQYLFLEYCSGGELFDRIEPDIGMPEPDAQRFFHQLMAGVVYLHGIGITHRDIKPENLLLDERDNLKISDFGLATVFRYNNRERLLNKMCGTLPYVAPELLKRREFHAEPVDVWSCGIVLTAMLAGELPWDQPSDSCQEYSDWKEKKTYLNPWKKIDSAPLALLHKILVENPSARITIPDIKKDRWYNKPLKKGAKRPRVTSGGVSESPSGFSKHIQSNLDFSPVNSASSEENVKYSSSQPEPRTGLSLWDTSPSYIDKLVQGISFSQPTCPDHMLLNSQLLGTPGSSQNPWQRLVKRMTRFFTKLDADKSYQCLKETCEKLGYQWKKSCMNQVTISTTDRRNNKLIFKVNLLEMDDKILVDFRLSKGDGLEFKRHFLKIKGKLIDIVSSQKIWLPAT
Sequence of Cytochrome P450 2C9 (P11712 whole entry): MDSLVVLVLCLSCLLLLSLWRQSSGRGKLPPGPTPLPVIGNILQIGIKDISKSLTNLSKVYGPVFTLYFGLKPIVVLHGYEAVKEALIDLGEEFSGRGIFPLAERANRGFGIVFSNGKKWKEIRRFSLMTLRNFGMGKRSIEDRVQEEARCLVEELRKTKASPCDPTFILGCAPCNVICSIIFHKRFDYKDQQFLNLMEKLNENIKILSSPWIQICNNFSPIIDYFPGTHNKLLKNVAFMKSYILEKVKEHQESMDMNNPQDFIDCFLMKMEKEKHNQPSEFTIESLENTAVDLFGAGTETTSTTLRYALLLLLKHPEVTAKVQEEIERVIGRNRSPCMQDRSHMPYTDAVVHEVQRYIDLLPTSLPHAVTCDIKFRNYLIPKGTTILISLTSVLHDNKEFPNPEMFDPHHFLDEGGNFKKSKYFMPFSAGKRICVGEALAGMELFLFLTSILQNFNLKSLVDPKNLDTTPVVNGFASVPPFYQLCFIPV

## Nc1nccc(-c2cc3c([nH]2)[C@@H](CCF)CNC3=O)n1
[1]
  clearance: 61.7 mL/min/kg
[2]
  Cmax: 2000 nM
HeLa [3]
  Activity: Active
[4]
  half-life: 1.2 h
[5]
  IC50: > 4000 nM
[6]
  IC50: 359 nM
[7]
  IC50: > 4000 nM
[8]
  IC50: > 4000 nM
[9]
  IC50: > 4000 nM
[10]
  clearance: 30 mL/min/kg
[11]
  IC50: > 4000 nM
L-363
  IC50: 1300 nM
[12]
  CL renal: 18.3 mL/min/kg
[13]
  MED: 0.6 µM
HeLa [14]
  Activity: 35%
SW48
  IC50: 900 nM
[15]
  clearance: 53.3 mL/min/kg
Rattus norvegicus
  AUC: 18.9 µM·h
[16]
  IC50: 2500 nM
Cytochrome P450 2C9
  Activity: Not Active
[17]
  IC50: 2 nM
[18]
  IC50: > 4000 nM
HeLa [19]
  Activity: 16%
[20]
  Tmax: 0.5 h
[21]
  IC50: > 4000 nM
[22]
  AUC(0-inf): 5 µM·h
[23]
  bioavailability: 53%
[24]
  half-life: 6.2 h
[25]
  IC50: > 4000 nM
[26]
  IC50: > 4000 nM
[27]
  IC50: > 4000 nM
HeLa [28]
  Activity: Active
[29]
  IC50: > 4000 nM
[30]
  IC50: > 4000 nM
[31]
  Vd: 2.1 L/kg
[32]
  IC50: 600 nM
[33]
  IC50: 670 nM
[34]
  half-life: 1.3 h
